The values below come from ChEMBL document CHEMBL4706631, “Potent and Selective Mitogen-Activated Protein Kinase Kinase 1/2 (MEK1/2) Heterobifunctional Small-molecule Degraders” (J Med Chem, 2020).

Series [1] relates to HT-29. The series is described as follows: Inhibition of ERK phosphorylation in human HT-29 cells incubated for 24 hrs by Western blot analysis. The format is cell-based.
Series [2] concerns HT-29. The series is described as follows: Inhibition of ERK phosphorylation in human HT-29 cells pre-incubated with PD0325901 for 2 hrs followed by compound addition at 0.3 uM and further incubated for 8 hrs by Western blot analysis. In kind it is cell-based.
For series [3], the system named is HT-29. The series is described as follows: Inhibition of ERK phosphorylation in human HT-29 cells pre-incubated with POMA for 2 hrs followed by compound addition at 0.3 uM and further incubated for 8 hrs by Western blot analysis. The format is cell-based. On the technique in general: A western blot detects proteins with antibodies after separation by electrophoresis.

The test system of series [4] is HT-29. The series is described as follows: Inhibition of ERK phosphorylation in human HT-29 cells pre-incubated with MG132 for 2 hrs followed by compound addition at 0.3 uM and further incubated for 8 hrs by Western blot analysis. In kind it is cell-based.
Series [5] has as its system HT-29. Put plainly: Inhibition of ERK phosphorylation in human HT-29 cells pre-incubated with MLN4924 for 2 hrs followed by compound addition at 0.3 uM and further incubated for 8 hrs by Western blot analysis. The format is cell-based.
The subject of series [6] is HT-29. Put plainly: Inhibition of colony formation in human HT-29 cells at 30 to 300 nM incubated for 10 days by crystal violet staining based assay. The conditions noted are these: dose 30-300 nM, time 10.0 day. In kind it is functional, cell-based. The gist of the method: (§1)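 HT-29 clonogenic assay: cells were exposed to compounds for 10 days, then fixed and stained with crystal violet. Two independent experiments.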

For series [7], the system named is HT-29. Put plainly: Inhibition of ERK phosphorylation in human HT-29 cells at 0.3 uM and further incubated for 8 hrs by Western blot analysis.
Series [8] concerns NCI-H3122. The series is described as follows: Antiproliferative activity against human NCI-H3122 cells at 0.014 to 3.33 uM incubated for 3 days by WST8 assay. The format is functional, cell-based. The settings on record: dose 0.014-3.33 µM, time 3.0 day. The gist of the method: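 NCI-H3122 cells were exposed to serial compound dilutions for 3 days, with WST-8 live-cell readout. Each concentration was run in triplicate. Student's t-test per concentration versus DMSO.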
For orientation: Formazan colour is commonly taken as a measure of viable cells.

Series [9] deals with HT-29. Put plainly: Inhibition of ERK phosphorylation in human HT-29 cells at 0.3 to 3 uM incubated for 24 hrs by Western blot analysis. In kind it is cell-based. The conditions noted are these: dose 0.3-3 µM.
For series [10], the system named is HT-29. Put plainly: Effect on global proteome expression in human HT-29 cells at 0.1 uM incubated for 8 hrs by mass spectrometry analysis based global proteome analysis. In kind it is functional, cell-based. The gist of the method: (§2)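 HT-29 cells were treated 8 h (0.1% DMSO vehicle) and then lysed in 8 M urea/100 mM Tris pH 8.0 with sonication. Proteins were reduced with 5 mM DTT, alkylated with 15 mM IAA and digested overnight with trypsin (1:100). Peptides were analysed on a 130 min nanoLC gradient by Q Exactive HF-X data-dependent MS (top-20 HCD). Run in duplicate.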

The test system of series [11] is HT-29. The series is described as follows: Inhibition of colony formation in human HT-29 cells at 10 to 100 nM incubated for 10 days by crystal violet staining based assay. The format is functional, cell-based. The conditions noted are these: dose 10-100 nM, time 10.0 day. The gist of the method:
as §1

In series [12] the test system is SU-DHL-1. The series is described as follows: Inhibition of ERK phosphorylation in human SU-DHL-1 cells at 0.3 to 3 uM and incubated for 24 hrs by Western blot analysis. The settings on record: dose 0.3-3 µM. In kind it is cell-based. The gist of the method:
(§3)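 H3122 and SU-DHL-1 cells were treated with compounds, and MEK1/2, pMEK and pERK were assessed by Western blot of lysates.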

Series [13] deals with NCI-H3122. Put plainly: Inhibition of ERK phosphorylation in human NCI-H3122 cells at 0.3 to 3 uM and incubated for 24 hrs by Western blot analysis. The format is cell-based. The settings on record: dose 0.3-3 µM. The gist of the method: as §3
Series [14] relates to HT-29. Put plainly: Antiproliferative activity against human HT-29 cells incubated for 3 days by WST8 assay. In kind it is functional. The settings on record: HT-29, 72 h, time 3 day.
Series [15] has as its system SK-MEL-28. The series is described as follows: Antiproliferative activity against human SK-MEL-28 cells incubated for 3 days by WST8 assay. The format is functional. The settings on record: SK-MEL-28, 72 h, time 3 day.
Series [16] relates to HT-29. Put plainly: Effect on global proteome expression in human HT-29 cells at 0.3 uM incubated for 8 hrs by mass spectrometry analysis based global proteome analysis. In kind it is functional, cell-based. In short, it runs like this:
as §2

For series [17], the system named is HT-29. The series is described as follows: Antiproliferative activity against human HT-29 cells at 0.00017 to 10 uM in presence of 100 nM PLX4032 incubated for 3 days by WST-8 assay. The format is functional, cell-based. The conditions noted are these: dose 0.00017-10 µM, time 3.0 day. The gist of the method:
(§4)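 Cells grown in DMEM, RPMI-1640 or EMEM with 10% FBS and penicillin/streptomycin. They were exposed for 3 days to a dilution series of degrader combined with fixed PLX4032 (100 nM) or ZSTK474 (400 nM). Live-cell signal was read by WST-8. Triplicate points, mean ± SD of three independent experiments. Student's t-test per concentration versus DMSO.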

Series [18] is described as follows: Toxicity in Swiss albino mouse assessed as induction of adverse events at 50 mg/kg, ip administered as single dose and measured up to 8 hrs. The conditions noted are these: in vivo. The format is organism-based.
Series [19] can be described thus: Toxicity in Swiss albino mouse assessed as effect on clinical signs at 50 mg/kg, ip administered as single dose and measured up to 8 hrs. The format is organism-based. The conditions noted are these: in vivo.
A short description of series [20]: Drug level in Swiss albino mouse plasma at 50 mg/kg, ip administered as single dose and measured up to 8 hrs by LC-MS/MS analysis. The format is ADME, organism-based. The conditions noted are these: in vivo.
Series [21] in a line: Toxicity in Swiss albino mouse assessed as drug tolerability at 50 mg/kg, ip administered as single dose and measured up to 8 hrs. The format is organism-based. The settings on record: in vivo.
Series [22] deals with SK-MEL-28. Put plainly: Antiproliferative activity against human SK-MEL-28 cells at 0.00017 to 10 uM in presence of 400 nM ZSTK474 incubated for 3 days by WST-8 assay. The conditions noted are these: dose 0.00017-10 µM, time 3.0 day. In kind it is functional, cell-based. In short, it runs like this:
as §4

For series [23], the system named is HT-29. Put plainly: Antiproliferative activity against human HT-29 cells at 0.00017 to 10 uM in presence of 400 nM ZSTK474 incubated for 3 days by WST-8 assay. In kind it is functional, cell-based. The settings on record: dose 0.00017-10 µM, time 3.0 day. The gist of the method:
as §4

Series [24] concerns SK-MEL-28. The series is described as follows: Antiproliferative activity against human SK-MEL-28 cells at 0.00017 to 10 uM in presence of 100 nM PLX4032 incubated for 3 days by WST-8 assay. The format is functional, cell-based. The conditions noted are these: dose 0.00017-10 µM, time 3.0 day. In short, it runs like this: as §4
Series [25] concerns SK-MEL-28. The series is described as follows: Inhibition of ERK phosphorylation in human SK-MEL-28 cells at 0.0001 to 3 uM incubated for 24 hrs by Western blot analysis. The format is cell-based. The conditions noted are these: dose 0.0001-3 µM.
Series [26] concerns HT-29. The series is described as follows: Inhibition of ERK phosphorylation in human HT-29 cells pre-incubated with PD0325901 for 2 hrs followed by compound addition at 0.1 uM and further incubated for 8 hrs by Western blot analysis. The format is cell-based.
Series [27] relates to HT-29. The series is described as follows: Inhibition of ERK phosphorylation in human HT-29 cells pre-incubated with VH032 for 2 hrs followed by compound addition at 0.1 uM and further incubated for 8 hrs by Western blot analysis. In kind it is cell-based.
For series [28], the system named is HT-29. Put plainly: Inhibition of ERK phosphorylation in human HT-29 cells pre-incubated with MG-132 for 2 hrs followed by compound addition at 0.1 uM and further incubated for 8 hrs by Western blot analysis. The format is cell-based.
Series [29] deals with HT-29. Put plainly: Inhibition of ERK phosphorylation in human HT-29 cells pre-incubated with MLN4924 for 2 hrs followed by compound addition at 0.1 uM and further incubated for 8 hrs by Western blot analysis. The format is cell-based.
Series [30] deals with HT-29. The series is described as follows: Inhibition of ERK phosphorylation in human HT-29 cells pre-incubated for 2 hrs followed by compound addition at 0.1 uM and further incubated for 8 hrs by Western blot analysis.
Series [31] has as its system SU-DHL-1. Put plainly: Antiproliferative activity against human SU-DHL-1 cells incubated for 3 days by WST8 assay. The format is functional. The conditions noted are these: SU-DHL-1, 72 h, time 3 day.

Activity calls are given as the source filed them. The rule behind the calls is not given here.

Turning to `O=C1CCC(N2C(=O)c3ccc(NCCOCCOCCOCCOCCOCCNCCCONC(=O)c4ccc(F)c(F)c4Nc4ccc(I)cc4F)cc3C2=O)C(=O)N1` (stereo not drawn), the inhibition result with HT-29 [1] is “Dose-dependent effect”. For the same molecule, the inhibition entry in the series on HT-29 [2] and in the series on HT-29 [6] was “Active” throughout. Further, the inhibition entry in the series with HT-29 [3], in the series with HT-29 [4], in the series on HT-29 [5] and with HT-29 [7] was “inactive” throughout.

In the case of `Cc1ncsc1-c1ccc([C@H](C)NC(=O)[C@H]2C[C@H](O)CN2C(=O)[C@@H](NC(=O)CCCCCCCCCCCNCCCCONC(=O)c2ccc(F)c(F)c2Nc2ccc(I)cc2F)C(C)(C)C)cc1`, the outcome in the series on NCI-H3122 [8] and with HT-29 [10] was inactive. Also, the inhibition entry in the series with HT-29 [9], in the series with HT-29 [11], in the series with SU-DHL-1 [12] and with NCI-H3122 [13] was “inactive” in each case.

The GI50 is the concentration giving 50% growth inhibition. Regarding `Cc1ncsc1-c1ccc([C@H](C)NC(=O)[C@@H]2C[C@@H](O)CN2C(=O)[C@@H](NC(=O)CCCCCCCCCCNCCCONC(=O)c2ccc(F)c(F)c2Nc2ccc(I)cc2F)C(C)(C)C)cc1`, the values for the GI50 with HT-29 [14] and in the series with SK-MEL-28 [15] were 130 nM and 83 nM, respectively.

Turning to `CN1C(=O)CCC(N2C(=O)c3ccc(NCCOCCOCCOCCOCCOCCNCCCONC(=O)c4ccc(F)c(F)c4Nc4ccc(I)cc4F)cc3C2=O)C1=O` (stereo not drawn), the inhibition entry in the series with HT-29 [9] and in the series on HT-29 [6] was “inactive” throughout. The outcome in the series with HT-29 [16] was inactive.

For the molecule `Cc1ncsc1-c1ccc([C@H](C)NC(=O)[C@@H]2C[C@@H](O)CN2C(=O)[C@@H](NC(=O)CCCCCCCCCCCNCCCCONC(=O)c2ccc(F)c(F)c2Nc2ccc(I)cc2F)C(C)(C)C)cc1`, the outcome with NCI-H3122 [8], in the series on HT-29 [17], in the series on SK-MEL-28 [22], in the series with HT-29 [23] and in the series on SK-MEL-28 [24] was Active. In addition, the Activity entry in series [18], in [19] and in [21] was “Non-Toxic” in each case. In series [20], the Drug uptake entry is “Active”. Besides, the inhibition entry in the series on HT-29 [1] is “Dose-dependent effect”. In addition, the inhibition entry with SK-MEL-28 [25], in the series on HT-29 [26], with HT-29 [11], in the series with SU-DHL-1 [12] and with NCI-H3122 [13] was “Active” throughout. For the same molecule, the inhibition result with HT-29 [27], in the series on HT-29 [28], with HT-29 [29] and in the series with HT-29 [30] was “inactive” throughout.

On to `Cc1ncsc1-c1ccc([C@H](C)NC(=O)[C@@H]2C[C@@H](O)CN2C(=O)[C@@H](NC(=O)CCCCCCCCCCN(C)CCCONC(=O)c2ccc(F)c(F)c2Nc2ccc(I)cc2F)C(C)(C)C)cc1`, for which, in the series with NCI-H3122 [8], the outcome was Active. Moreover, the Activity entry in [18], in series [19] and in [21] was “Non-Toxic” throughout. For the same molecule, the Drug uptake entry in series [20] was “Active”. Moreover, the inhibition result in the series on HT-29 [1] is “Dose-dependent effect”. Moreover, the inhibition result with SK-MEL-28 [25], with HT-29 [26], in the series with HT-29 [11], in the series with SU-DHL-1 [12] and in the series on NCI-H3122 [13] was “Active” each time. In addition, the inhibition entry in the series with HT-29 [27], with HT-29 [28], in the series on HT-29 [29] and with HT-29 [30] was “inactive” throughout.

Take `Cc1ncsc1-c1ccc([C@H](C)NC(=O)[C@@H]2C[C@@H](O)CN2C(=O)[C@@H](NC(=O)COCCOCCOCCNC(=O)CCc2ccc(S(=O)(=O)Nc3cc(C)c(=O)n(C)c3Nc3ccc(I)cc3F)cc2)C(C)(C)C)cc1`: in the series on SU-DHL-1 [31], the concentration for 50% growth inhibition (GI50) was 2400 nM.
